Experimental data as given in ChEMBL document CHEMBL1817584, “Synthesis of novel fluconazoliums and their evaluation for antibacterial and antifungal activities” (2011).
In brackets after ≈: the same amount, converted by molar mass.

Assays:
Escherichia coli = assay: Antibacterial activity against Escherichia coli ATCC 8099 after 24 hrs by twofold serial dilution method; format: functional; conditions: ATCC 8099, 24 h
In short: (§1)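 Each bacterial suspension was adjusted with sterile saline to 1 × 10⁵ CFU. Compounds were first dissolved in DMSO as stock solutions, then diluted in Mueller–Hinton broth in twofold steps (8, 4, 2, 1, 0.5, 0.25). Dilutions were inoculated and incubated at 37 °C for 24 h, and MIC was read. DMSO plus inoculum without drug served as a solvent control.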

Bacillus = assay: Antibacterial activity against Bacillus proteus ATCC 13315 after 24 hrs by twofold serial dilution method; format: functional; conditions: ATCC 13315, 24 h; in short: as §1
Pseudomonas aeruginosa = assay: Antibacterial activity against Pseudomonas aeruginosa ATCC 27853 after 24 hrs by twofold serial dilution method; format: functional; conditions: ATCC 27853, 24 h; in short: as §1
Candida albicans = assay: Antifungal activity against Candida albicans ATCC 76615 after 24 hrs by twofold serial dilution method; format: functional; conditions: ATCC 76615, 24 h
In short: (§2)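 A fungal spore suspension was made in sterile distilled water from a 1-day-old culture grown on Sabouraud agar, then tested against serial dilutions of compounds (DMSO stocks) to determine MIC.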

Bacillus subtilis = assay: Antibacterial activity against Bacillus subtilis ATCC 21216 after 24 hrs by twofold serial dilution method; format: functional; conditions: ATCC 21216, 24 h; in short: as §1
Staphylococcus aureus [1] = assay: Antibacterial activity against Staphylococcus aureus ATCC 6538 after 24 hrs by twofold serial dilution method; format: functional; conditions: ATCC 6538, 24 h; in short: as §1
Staphylococcus aureus [2] = assay: Antibacterial activity against methicillin-resistant Staphylococcus aureus N315 after 24 hrs by twofold serial dilution method; format: functional; conditions: N315, 24 h
In short: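 Compounds were dissolved in DMSO as stock, then diluted twofold in Mueller–Hinton broth. Chloromycin and norfloxacin were run as reference drugs. The inoculum was adjusted in sterile saline to 1 × 10⁵ CFU, and a DMSO-plus-inoculum well served as solvent control. Plates were incubated at 37 °C for 24 h and read as MIC.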

Aspergillus fumigatus [3] = assay: Antifungal activity against Aspergillus fumigatus ATCC 96918 after 24 hrs by twofold serial dilution method; format: functional; conditions: ATCC 96918, 24 h; in short: as §2
Aspergillus fumigatus [4] = assay: Ratio of Fluconazole MIC to compound MIC for Aspergillus fumigatus ATCC 96918

Compound | MIC (Escherichia coli) [µg/mL] | MIC (Bacillus) [µg/mL] | MIC (Pseudomonas aeruginosa) [µg/mL] | MIC (Candida albicans) [µg/mL] | MIC (Bacillus subtilis) [µg/mL] | MIC (Staphylococcus aureus [1]) [µg/mL] | MIC (Staphylococcus aureus [2]) [µg/mL] | MIC (Aspergillus fumigatus [3]) [µg/mL] | Ratio (Aspergillus fumigatus [4])
OC(Cn1c[n+](Cc2ccc(Cl)cc2Cl)cn1)(Cn1c[n+](Cc2ccc(Cl)cc2Cl)cn1)c1ccc(F)cc1F.[I-].[I-] | 4 | 4 | 32 | 64 | 64 | 16 | 64 | 32 | 
Cc1cccc(C[n+]2cnn(CC(O)(Cn3c[n+](Cc4cccc(C)c4)cn3)c3ccc(F)cc3F)c2)c1.[Br-].[Br-] | 128 | 256 | 256 | 64 | 256 | 16 | 256 | 256 | 
OC(Cn1c[n+](Cc2ccccc2)cn1)(Cn1c[n+](Cc2ccccc2)cn1)c1ccc(F)cc1F.[Br-].[Br-] | 256 | 128 | 128 | 256 | 256 | 256 | 128 | 128 | 
O=[N+]([O-])c1ccc(C[n+]2cnn(CC(O)(Cn3c[n+](Cc4ccc([N+](=O)[O-])cc4)cn3)c3ccc(F)cc3F)c2)cc1.[Br-].[Br-] | 64 | 128 | 128 | 128 | 128 | 64 | 256 | 128 | 
O=C1c2cccc3c(Br)ccc(c23)C(=O)N1CCC[n+]1cnn(CC(O)(Cn2c[n+](CCCN3C(=O)c4cccc5c(Br)ccc(c45)C3=O)cn2)c2ccc(F)cc2F)c1.[Br-].[Br-] | 8 | 32 | 16 | 8 | 64 | 8 | 4 | 16 | 8
O=C1c2cccc3c(Br)ccc(c23)C(=O)N1CCCCCC[n+]1cnn(CC(O)(Cn2c[n+](CCCCCCN3C(=O)c4cccc5c(Br)ccc(c45)C3=O)cn2)c2ccc(F)cc2F)c1.[Br-].[Br-] | 8 | 64 | 32 | 16 | 64 | 8 | 16 | 32 | 8
Fc1ccc(Cn2cncn2)c(F)c1 | > 256 | > 256 | > 256 | > 256 | > 256 | > 256 | > 256 | > 256 | 
O=C1c2cccc3c(Br)ccc(c23)C(=O)N1CCCCCCn1cncn1 | > 256 | > 256 | > 256 | > 256 | > 256 | > 256 | > 256 | > 256 | 
CCCCCCCC[n+]1cnn(Cc2ccc(F)cc2F)c1.[Br-] | 16 | 8 | 16 | 32 | 64 | 8 | 16 | 32 | 
Fc1ccc(Cn2c[n+](Cc3ccc(Cl)cc3Cl)cn2)c(F)c1.[Br-] | 128 | 64 | 128 | > 256 | 128 | > 256 | > 256 | > 256 | 
Fc1ccc(Cn2c[n+](CCOc3ccc4ccccc4c3)cn2)c(F)c1.[Br-] | 8 | 16 | 8 | 32 | 64 | 16 | 64 | 128 | 
O=C1c2cccc3c(Br)ccc(c23)C(=O)N1CCCCCCn1c[n+](Cc2ccc(F)cc2F)cn1.[Br-] | 32 | 16 | 8 | 64 | 128 | 16 | 64 | 64 | 
OC(Cn1cncn1)(Cn1cncn1)c1ccc(F)cc1F [FLUCONAZOLE] |  |  |  | 0.5 (≈ 1.63 µM) |  |  |  | 256 (≈ 836 µM) | 
CCn1cc(C(=O)O)c(=O)c2cc(F)c(N3CCNCC3)cc21 [NORFLOXACIN] | 0.5 (≈ 1.57 µM) | 1 (≈ 3.13 µM) | 2 (≈ 6.26 µM) |  | 1 (≈ 3.13 µM) | 8 (≈ 25.1 µM) | 1 (≈ 3.13 µM) |  | 
